Experimental data reported in ChEMBL document CHEMBL1772950, “Solid phase synthesis and biological activity of tuftsin conjugates” (J Med Chem, 2011).
Activity calls are given as the source filed them. The calls are words filed in the database; no cut-off is given here. Residues, ends and D or L forms follow the SMILES beside them. *: point of attachment. Acridin9yl(1-NO2,4-Me) = Cc1ccc([N+](=O)[O-])c2c(*)c3ccccc3nc12; X1 = O=C(c1ccc([N+](=O)[O-])c2c(=O)c3ccccc3[nH]c12)*; Acridone(4-CO) = O=C(c1cccc2c(=O)c3ccccc3[nH]c12)*; X2 = O=[N+]([O-])c1cccc2nc3ccccc3c(*)c12; Ahx = NCCCCCC(=O)O; GABA = NCCCC(=O)O; βAla = NCCC(=O)O

Columns and labels:
[1] = target: T1, DNA topoisomerase 1 (Homo sapiens) (UniProt P11387); test: Inhibition of human topoisomerase I mediated DNA relaxation at 1 to 100 uM
T1 sequence (whole entry): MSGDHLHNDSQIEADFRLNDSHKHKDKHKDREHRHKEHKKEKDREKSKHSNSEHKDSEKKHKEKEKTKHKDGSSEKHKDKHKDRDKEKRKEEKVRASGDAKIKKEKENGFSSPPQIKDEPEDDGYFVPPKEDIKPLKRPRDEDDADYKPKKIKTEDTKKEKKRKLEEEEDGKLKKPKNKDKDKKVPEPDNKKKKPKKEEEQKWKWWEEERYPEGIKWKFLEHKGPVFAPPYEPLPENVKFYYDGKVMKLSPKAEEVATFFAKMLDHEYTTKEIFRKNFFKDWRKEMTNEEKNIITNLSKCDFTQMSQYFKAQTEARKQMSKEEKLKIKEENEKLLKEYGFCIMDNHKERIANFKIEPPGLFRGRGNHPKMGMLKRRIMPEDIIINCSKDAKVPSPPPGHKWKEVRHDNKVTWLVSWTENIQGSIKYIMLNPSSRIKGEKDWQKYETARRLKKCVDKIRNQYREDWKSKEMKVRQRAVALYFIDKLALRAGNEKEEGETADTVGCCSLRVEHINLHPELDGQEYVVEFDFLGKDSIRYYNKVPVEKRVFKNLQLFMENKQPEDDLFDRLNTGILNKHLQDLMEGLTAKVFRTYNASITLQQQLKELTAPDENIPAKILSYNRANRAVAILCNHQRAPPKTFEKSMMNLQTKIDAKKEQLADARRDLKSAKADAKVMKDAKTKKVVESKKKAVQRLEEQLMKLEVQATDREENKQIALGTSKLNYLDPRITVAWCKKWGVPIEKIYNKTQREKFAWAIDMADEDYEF
In short: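 Relaxation of 200 ng supercoiled pBR322 DNA by purified human topoisomerase I, in 10 mM Tris-HCl pH 7.5, 7.5 mM MgCl2, 60 mM KCl. Run 30 min at 37 °C, stopped with SDS/EDTA loading buffer. Products resolved on 1.2% agarose in TBE at 0.5 V/cm for 18 h, stained with ethidium bromide, imaged under UV.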

[2] = test system: HL-60; test: Anticancer activity against human HL60 cells assessed as cell viability by MTT assay; format: functional, cell-based
In short: (§1)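 Cells kept in RPMI 1640 with 10% FBS, 2 mM L-glutamine, penicillin/streptomycin, 37 °C, 5% CO2. Exponentially growing cells exposed continuously to a range of concentrations (10 mM DMSO stocks) for three to four generation times. MTT added for 4 h at 37 °C; formazan read on plate reader. IC50 taken from survival–dose curves versus untreated controls. At least two independent experiments, each in duplicate.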

[3] = test system: A549; test: Anticancer activity against human A549 cells assessed as cell viability by MTT assay; format: functional, cell-based; in short: as §1
[4] = test system: HL-60; test: Induction apoptosis in human HL60 cells assessed as change in nuclear morphology at 25 uM after 24 to 72 hrs by fluorescence microscopy; format: functional, cell-based
[5] = test system: HL-60; test: Cell cycle arrest in human HL60 cells assessed as accumulation at early S phase after 72 hrs by flow cytometry; format: functional, cell-based
[6] = test system: A549; test: Cell cycle arrest in human A549 cells assessed as accumulation at M phase after 72 hrs by flow cytometry; format: functional, cell-based
[7] = test system: A549; test: Cell cycle arrest in human A549 cells assessed as accumulation at early S phase after 72 hrs by flow cytometry; format: functional, cell-based
[8] = test system: A549; test: Cell cycle arrest in human A549 cells assessed as accumulation at G2 phase after 72 hrs by flow cytometry; format: functional, cell-based
[9] = test system: HL-60; test: Cell cycle arrest in human HL60 cells assessed as accumulation at G2 phase after 72 hrs by flow cytometry; format: functional, cell-based
[10] = test system: HL-60; test: Cell cycle arrest in human HL60 cells assessed as accumulation at M phase after 72 hrs by flow cytometry; format: functional, cell-based
[11] = test system: HL-60; test: Cell cycle arrest in human HL60 cells assessed as accumulation at S phase after 24 hrs by flow cytometry; format: functional, cell-based
[12] = test system: HL-60; test: Cell cycle arrest in human HL60 cells assessed as accumulation at G2 phase after 24 hrs by flow cytometry; format: functional, cell-based
[13] = test system: HL-60; test: Cell cycle arrest in human HL60 cells assessed as accumulation at M phase after 24 hrs by flow cytometry; format: functional, cell-based
[14] = test system: A549; test: Cell cycle arrest in human A549 cells assessed as accumulation at G2 phase after 24 hrs by flow cytometry; format: functional, cell-based
[15] = test system: A549; test: Cell cycle arrest in human A549 cells assessed as accumulation at M phase after 24 hrs by flow cytometry; format: functional, cell-based
[16] = test system: A549; test: Cell cycle arrest in human A549 cells assessed as accumulation at S phase after 24 hrs by flow cytometry; format: functional, cell-based
[17] = target: DNA topoisomerase II alpha (Homo sapiens) (UniProt P11388); test: Inhibition of human topoisomerase II mediated DNA relaxation at 1 to 100 uM
Sequence of DNA topoisomerase II alpha (Homo sapiens) (P11388 whole entry, looked up): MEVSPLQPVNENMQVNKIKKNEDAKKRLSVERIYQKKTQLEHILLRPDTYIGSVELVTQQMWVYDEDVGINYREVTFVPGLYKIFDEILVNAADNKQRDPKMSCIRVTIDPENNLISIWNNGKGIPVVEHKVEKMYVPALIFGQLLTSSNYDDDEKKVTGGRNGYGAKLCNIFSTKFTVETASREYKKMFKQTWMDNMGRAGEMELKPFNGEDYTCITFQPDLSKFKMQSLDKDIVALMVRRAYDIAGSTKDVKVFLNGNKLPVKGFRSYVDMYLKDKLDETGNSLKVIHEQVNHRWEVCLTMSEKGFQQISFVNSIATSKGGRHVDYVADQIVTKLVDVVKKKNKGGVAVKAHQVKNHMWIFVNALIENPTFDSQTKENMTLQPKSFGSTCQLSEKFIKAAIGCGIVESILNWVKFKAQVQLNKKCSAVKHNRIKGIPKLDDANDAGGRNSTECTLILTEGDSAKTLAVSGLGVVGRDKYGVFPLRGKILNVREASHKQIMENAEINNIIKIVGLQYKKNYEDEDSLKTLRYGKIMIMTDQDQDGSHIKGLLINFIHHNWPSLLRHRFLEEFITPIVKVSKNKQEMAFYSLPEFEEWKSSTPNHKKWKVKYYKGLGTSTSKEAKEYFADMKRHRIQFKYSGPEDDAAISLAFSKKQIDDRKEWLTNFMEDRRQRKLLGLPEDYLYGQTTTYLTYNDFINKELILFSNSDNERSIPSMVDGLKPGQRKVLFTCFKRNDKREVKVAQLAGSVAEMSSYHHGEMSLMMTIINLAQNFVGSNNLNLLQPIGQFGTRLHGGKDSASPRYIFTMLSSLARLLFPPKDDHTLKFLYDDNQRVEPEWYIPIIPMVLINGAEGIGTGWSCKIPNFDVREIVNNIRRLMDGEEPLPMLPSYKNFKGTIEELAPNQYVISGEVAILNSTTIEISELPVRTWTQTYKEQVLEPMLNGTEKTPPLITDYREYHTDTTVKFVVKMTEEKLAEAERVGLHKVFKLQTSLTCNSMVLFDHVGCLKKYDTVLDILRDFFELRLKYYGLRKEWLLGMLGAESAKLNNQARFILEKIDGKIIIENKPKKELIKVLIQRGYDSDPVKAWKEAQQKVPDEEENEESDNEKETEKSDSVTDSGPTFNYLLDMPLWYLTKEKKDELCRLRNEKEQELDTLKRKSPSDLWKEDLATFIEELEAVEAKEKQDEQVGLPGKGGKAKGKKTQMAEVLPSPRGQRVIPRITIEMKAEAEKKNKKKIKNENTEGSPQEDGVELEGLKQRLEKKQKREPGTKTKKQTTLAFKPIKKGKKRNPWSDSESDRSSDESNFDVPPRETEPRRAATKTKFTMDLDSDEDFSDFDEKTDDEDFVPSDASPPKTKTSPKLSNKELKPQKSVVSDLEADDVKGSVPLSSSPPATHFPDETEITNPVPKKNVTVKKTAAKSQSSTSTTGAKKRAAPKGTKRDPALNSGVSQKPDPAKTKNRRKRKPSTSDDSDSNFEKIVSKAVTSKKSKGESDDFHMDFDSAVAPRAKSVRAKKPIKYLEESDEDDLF

Structure (SMILES)	IC50 [2]	IC50 [3]	further results
C[C@H](N)C(=O)NCCCC[C@H](NC(=O)[C@@H]1CCCN1C(=O)[C@H](CCCNC(=N)N)Nc1ccc(O)c2c1C(=O)c1ccccc1C2=O)C(=O)N[C@H](C(=O)O)[C@@H](C)O	> 100 µM	> 100 µM	–
CC(C)[C@H](N)C(=O)NCCCC[C@H](NC(=O)[C@@H]1CCCN1C(=O)[C@H](CCCNC(=N)N)Nc1ccc(O)c2c1C(=O)c1ccccc1C2=O)C(=O)N[C@H](C(=O)O)[C@@H](C)O	–	41.5 µM	–
CC[C@H](C)[C@H](N)C(=O)NCCCC[C@H](NC(=O)[C@@H]1CCCN1C(=O)[C@H](CCCNC(=N)N)NC(=O)c1ccc([N+](=O)[O-])c2c(=O)c3ccccc3[nH]c12)C(=O)N[C@H](C(=O)O)[C@@H](C)O (X1-RPK(Ile)T-OH)	> 100 µM	38.9 µM	–
CC[C@H](C)[C@H](N)C(=O)NCCCC[C@H](NC(=O)[C@@H](NC(=O)c1ccc([N+](=O)[O-])c2c(=O)c3ccccc3[nH]c12)[C@@H](C)O)C(=O)N1CCC[C@H]1C(=O)N[C@@H](CCCNC(=N)N)C(=O)O (X1-TK(Ile)PR-OH)	> 100 µM	> 100 µM	–
CC[C@H](C)[C@H](N)C(=O)NCCCC[C@H](NC(=O)[C@@H]1CCCN1C(=O)[C@H](CCCNC(=N)N)NC(=O)CCCCCNc1c2ccccc2nc2c(C)ccc([N+](=O)[O-])c12)C(=O)N[C@H](C(=O)O)[C@@H](C)O ({Acridin9yl(1-NO2,4-Me)-Ahx}-RPK(Ile)T-OH)	23.2 µM	47.3 µM	–
Cc1ccc([N+](=O)[O-])c2c(NCCCCCC(=O)N[C@@H](CCCNC(=N)N)C(=O)N3CCC[C@H]3C(=O)N[C@@H](CCCCN)C(=O)N[C@H](C(=O)O)[C@@H](C)O)c3ccccc3nc12 ({Acridin9yl(1-NO2,4-Me)-Ahx}-RPKT-OH)	22.1 µM	25.6 µM	–
CC[C@H](C)[C@H](N)C(=O)NCCCC[C@H](NC(=O)[C@@H](NC(=O)CCCCCNc1c2ccccc2nc2c(C)ccc([N+](=O)[O-])c12)[C@@H](C)O)C(=O)N1CCC[C@H]1C(=O)N[C@@H](CCCNC(=N)N)C(=O)O ({Acridin9yl(1-NO2,4-Me)-Ahx}-TK(Ile)PR-OH)	11.3 µM	8.7 µM	–
Cc1ccc([N+](=O)[O-])c2c(NCCCCCC(=O)N[C@H](C(=O)N[C@@H](CCCCN)C(=O)N3CCC[C@H]3C(=O)N[C@@H](CCCNC(=N)N)C(=O)O)[C@@H](C)O)c3ccccc3nc12 ({Acridin9yl(1-NO2,4-Me)-Ahx}-TKPR-OH)	13.2 µM	15 µM	–
Cc1ccc([N+](=O)[O-])c2c(NCCCC(=O)N[C@H](C(=O)N[C@@H](CCCCNC(=O)CN)C(=O)N3CCC[C@H]3C(=O)N[C@@H](CCCNC(=N)N)C(=O)O)[C@@H](C)O)c3ccccc3nc12 ({Acridin9yl(1-NO2,4-Me)-GABA}-TK(Gly)PR-OH)	17.2 µM	3 µM	Activity [4]: inactive; Activity [5]: Active; Activity [6]: Active; Activity [7]: Active; Activity [8]: Active; Activity [9]: Active; Activity [10]: Active; Activity [11]: Active; Activity [12]: Active; Activity [13]: Active; Activity [14]: Active; Activity [15]: Active; Activity [16]: Active; inhibition [17]: inactive
Cc1ccc([N+](=O)[O-])c2c(NCCC(=O)N[C@H](C(=O)N[C@@H](CCCCNC(=O)CN)C(=O)N3CCC[C@H]3C(=O)N[C@@H](CCCNC(=N)N)C(=O)O)[C@@H](C)O)c3ccccc3nc12 ({Acridin9yl(1-NO2,4-Me)-βAla}-TK(Gly)PR-OH)	55.5 µM	76.5 µM	–
C[C@@H](O)[C@H](NC(=O)[C@H](CCCCNC(=O)CN)NC(=O)[C@@H]1CCCN1C(=O)[C@H](CCCNC(=N)N)NC(=O)c1cccc2c(=O)c3ccccc3[nH]c12)C(=O)O ({Acridone(4-CO)}-RPK(Gly)T-OH)	> 100 µM	> 100 µM	–
CC[C@H](C)[C@H](N)C(=O)NCCCC[C@H](NC(=O)[C@@H]1CCCN1C(=O)[C@H](CCCNC(=N)N)NC(=O)c1cccc2c(=O)c3ccccc3[nH]c12)C(=O)N[C@H](C(=O)O)[C@@H](C)O ({Acridone(4-CO)}-RPK(Ile)T-OH)	> 100 µM	> 100 µM	–
C[C@@H](O)[C@H](NC(=O)c1cccc2c(=O)c3ccccc3[nH]c12)C(=O)N[C@@H](CCCCNC(=O)CN)C(=O)N1CCC[C@H]1C(=O)N[C@@H](CCCNC(=N)N)C(=O)O ({Acridone(4-CO)}-TK(Gly)PR-OH)	> 100 µM	> 100 µM	–
C[C@@H](O)[C@H](NC(=O)[C@H](CCCCNC(=O)CN)NC(=O)[C@@H]1CCCN1C(=O)[C@H](CCCNC(=N)N)NC(=O)CCNc1c2ccccc2nc2cccc([N+](=O)[O-])c12)C(=O)O ({X2-βAla}-RPK(Gly)T-OH)	71.5 µM	33.9 µM	–

More lines, main results first:

IC50 [2]	IC50 [3]	Structure (SMILES)	further results
32.4 µM	14.2 µM	C[C@@H](O)[C@H](Nc1ccc(O)c2c1C(=O)c1ccccc1C2=O)C(=O)N[C@@H](CCCCN)C(=O)N1CCC[C@H]1C(=O)N[C@@H](CCCNC(=N)N)C(=O)O	inhibition [1]: Active
> 100 µM	> 100 µM	C[C@@H](O)[C@H](NC(=O)[C@H](CCCCN)NC(=O)[C@@H]1CCCN1C(=O)[C@H](CCCNC(=N)N)Nc1ccc(O)c2c1C(=O)c1ccccc1C2=O)C(=O)O	–
> 100 µM	> 100 µM	O=C(O)c1ccc([N+](=O)[O-])c2c(=O)c3ccccc3[nH]c12	–
17.5 µM	18.7 µM	Cc1ccc([N+](=O)[O-])c2c(NCCCCCC(=O)O)c3ccccc3nc12	–
15.5 µM	17.6 µM	Cc1ccc([N+](=O)[O-])c2c(NCCCC(=O)O)c3ccccc3nc12	Activity [4]: Active; Activity [5]: Active; Activity [6]: Active; Activity [7]: Active; Activity [8]: Active; Activity [9]: Active; Activity [10]: Active; Activity [11]: Active; Activity [12]: Active; Activity [13]: Active; Activity [14]: Active; Activity [15]: Active; Activity [16]: Active; inhibition [17]: inactive
18.9 µM	6 µM	O=C(O)CCNc1c2ccccc2nc2cccc([N+](=O)[O-])c12	–
15.8 µM	15.8 µM	O=C1CCC(=O)c2c1c(O)c1ccccc1c2O	inhibition [1]: Active
